How the values were obtained:
Assay type in all cases: functional
[1] = tested on: MDA-MB-468; assay: Cytotoxicity against human MDA-MB-468 cells assessed as cell growth at 10^-8 M after 48 hrs by SRB assay; conditions: MDA-MB-468, 48 h, read-out: Activity
[2] = tested on: CAKI-1; assay: Growth inhibition of human Caki1 cells after 48 hrs by SRB assay; conditions: CAKI-1, 48 h
Procedure, shortened: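 Same 48 h NCI-60 five-dose SRB protocol. Adherent lines were fixed with cold TCA at 10% final; suspension lines such as CCRF-CEM were fixed with 16% final TCA. Stain was 0.4% SRB in 1% acetic acid for 10 min, solubilized in 10 mM Tris base and read at 515 nm. GI50 came from log concentration–growth curves, solving [(Ti−Tz)/(C−Tz)]×100 = 50.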

[3] = tested on: Malme-3M; assay: Cytotoxicity against human MALME-3M cells assessed as cell growth at 10^-8 M after 48 hrs by SRB assay; conditions: read-out: Activity
[4] = tested on: HOP-92; assay: Cytotoxicity against human HOP92 cells assessed as cell growth at 10^-8 M after 48 hrs by SRB assay; conditions: HOP-92, 48 h, read-out: Activity
Procedure, shortened: (§1)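 NCI-60 five-dose screen. Cells were grown in RPMI 1640 with 5% FBS and seeded at 5000–40,000 cells/well according to doubling time. They were pre-incubated 24 h at 37 °C in 5% CO₂, and time-zero (Tz) plates were TCA-fixed at drug addition. Five 10-fold dilutions of DMSO stock were applied for 48 h. Read-out was SRB staining, 515 nm absorbance, with percent growth calculated versus Tz and untreated control.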

[5] = tested on: CCRF-CEM; assay: Cytotoxicity against human CCRF-CEM cells assessed as cell growth at 10^-6 M after 48 hrs by SRB assay; conditions: read-out: Activity
Procedure, shortened: (§2)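 NCI-60 screen: lines kept in RPMI 1640 with 5% FBS, seeded at 5000–40,000 cells/well by doubling time, preincubated 24 h at 37 °C in 5% CO2. Time-zero plates TCA-fixed at drug addition. DMSO stocks diluted in medium, 48 h exposure. Fixation in cold TCA (final 10% adherent, 16% suspension), 0.4% SRB stain, solubilised in 10 mM Tris base, A515. Percent growth computed against control and time-zero.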

[6] = tested on: Malme-3M; assay: Cytotoxicity against human MALME-3M cells assessed as cell growth at 10^-4 M after 48 hrs by SRB assay; conditions: read-out: Activity
[7] = tested on: HCT-15; assay: Cytotoxicity against human HCT15 cells assessed as cell growth at 10^-4 M after 48 hrs by SRB assay; conditions: HCT-15, 48 h, read-out: Activity; procedure, shortened: as §1
[8] = tested on: DU-145; assay: Cytotoxicity against human DU145 cells assessed as cell growth at 10^-8 M after 48 hrs by SRB assay; conditions: DU-145, 48 h, read-out: Activity; procedure, shortened: as §2
[9] = tested on: T47D; assay: Cytotoxicity against human T47D cells assessed as cell growth at 10^-4 M after 48 hrs by SRB assay; conditions: read-out: Activity
[10] = tested on: 786-0; assay: Cytotoxicity against human 786-0 cells assessed as cell growth at 10^-5 M after 48 hrs by SRB assay; conditions: 786-0, 48 h, read-out: Activity; procedure, shortened: as §2
[11] = tested on: SF-295; assay: Cytotoxicity against human SF295 cells assessed as cell growth at 10^-8 M after 48 hrs by SRB assay; conditions: SF-295, 48 h, read-out: Activity
[12] = tested on: HOP-62; assay: Cytotoxicity against human HOP62 cells assessed as cell growth at 10^-6 M after 48 hrs by SRB assay; conditions: HOP-62, 48 h, read-out: Activity; procedure, shortened: as §1
[13] = tested on: OVCAR-3; assay: Cytotoxicity against human OVCAR3 cells assessed as cell growth at 10^-4 M after 48 hrs by SRB assay; conditions: OVCAR-3, 48 h, read-out: Activity
[14] = tested on: LOX IMVI; assay: Cytotoxicity against human LOXIMVI cells assessed as cell growth at 10^-4 M after 48 hrs by SRB assay; conditions: read-out: Activity
[15] = Cytotoxicity against human Hs 578T cells assessed as cell growth at 10^-5 M after 48 hrs by SRB assay; conditions: read-out: Activity; procedure, shortened: as §1
[16] = tested on: HL-60; assay: Cytotoxicity against human HL60 cells assessed as cell growth at 10^-8 M after 48 hrs by SRB assay; conditions: HL-60, 48 h, read-out: Activity; procedure, shortened: as §1
[17] = tested on: SK-MEL-2; assay: Cytotoxicity against human SK-MEL-2 cells assessed as cell growth at 10^-4 M after 48 hrs by SRB assay; conditions: SK-MEL-2, 48 h, read-out: Activity
[18] = Cytotoxicity against human NCI-ADR-RES cells assessed as cell growth at 10^-8 M after 48 hrs by SRB assay; conditions: read-out: Activity
[19] = tested on: CAKI-1; assay: Cytotoxicity against human Caki1 cells assessed as cell growth at 10^-6 M after 48 hrs by SRB assay; conditions: CAKI-1, 48 h, read-out: Activity; procedure, shortened: as §2
[20] = tested on: MDA-MB-435; assay: Growth inhibition of human MDA-MB-435 cells after 48 hrs by SRB assay; conditions: MDA-MB-435, 48 h
Procedure, shortened: (§3)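 Adherent NCI-60 lines grown in RPMI 1640 with 5% FBS, seeded at 5000–40,000 cells/well, and preincubated 24 h at 37 °C, 5% CO2. Compound, stocked in DMSO, given either once at 10^-5 M or at five 10-fold dilutions for 48 h. Cells fixed with cold TCA (final 10%), stained with 0.4% SRB, and read at 515 nm. GI50 taken as 50% reduction in net protein increase versus time-zero and control plates.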

[21] = tested on: SN12C; assay: Cytotoxicity against human SN12C cells assessed as cell growth at 10^-8 M after 48 hrs by SRB assay; conditions: read-out: Activity
[22] = tested on: NCI-H460; assay: Growth inhibition of human NCI-H460 cells after 48 hrs by SRB assay; conditions: NCI-H460, 48 h; for CC50: read-out: LC50 (the source's name); procedure, shortened: as §3
[23] = tested on: MOLT-4; assay: Cytotoxicity against human MOLT4 cells assessed as cell growth at 10^-8 M after 48 hrs by SRB assay; conditions: MOLT-4, 48 h, read-out: Activity
[24] = tested on: IGROV-1; assay: Cytotoxicity against human IGROV1 cells assessed as cell growth at 10^-8 M after 48 hrs by SRB assay; conditions: IGROV-1, 48 h, read-out: Activity
[25] = tested on: MDA-MB-231; assay: Cytotoxicity against human MDA-MB-231 cells assessed as cell growth at 10^-5 M after 48 hrs by SRB assay; conditions: MDA-MB-231, 48 h, read-out: Activity
[26] = tested on: SNB-75; assay: Cytotoxicity against human SNB75 cells assessed as cell growth at 10^-8 M after 48 hrs by SRB assay; conditions: SNB-75, 48 h, read-out: Activity
[27] = Cytotoxicity against human […] cells assessed as cell growth at 10^-8 M after 48 hrs by SRB assay; conditions: 48 h, read-out: Activity
[28] = tested on: MCF7; assay: Growth inhibition of human MCF7 cells after 48 hrs by SRB assay; conditions: MCF7, 48 h; procedure, shortened: as §3
[29] = tested on: SN12C; assay: Cytotoxicity against human SN12C cells assessed as cell growth at 10^-4 M after 48 hrs by SRB assay; conditions: read-out: Activity

| SMILES | growth at 0.01 µM [1] [%] | GI50 [2] [µM] | LC50 (50% lethal concentration) [2] [µM] | TGI [2] [µM] | growth at 0.01 µM [3] [%] | growth at 0.01 µM [4] [%] | growth at 1 µM [5] [%] | growth at 100 µM [6] [%] | growth at 100 µM [7] [%] | growth at 0.01 µM [8] [%] | growth at 100 µM [9] [%] | growth at 10 µM [10] [%] | growth at 0.01 µM [11] [%] | growth at 1 µM [12] [%] | growth at 100 µM [13] [%] | growth at 100 µM [14] [%] | growth at 10 µM [15] [%] | growth at 0.01 µM [16] [%] | growth at 100 µM [17] [%] | growth at 0.01 µM [18] [%] | further results |
| --- | --- | --- | --- | --- | --- | --- | --- | --- | --- | --- | --- | --- | --- | --- | --- | --- | --- | --- | --- | --- | --- |
| COc1ccc(-c2nn3cc(-c4cccc(N)c4)nc3s2)cc1 | 94 | 0.743 | > 100 | 10.9 | 102 | 71 | 63 | -66 | 1 | 101 | -14 | 23 | 95 | 84 | -74 | -29 | 6 | 103 | 38 | 100 | growth at 1 µM [19]: 46%; GI50 [20]: 2.58 µM; LC50 [20]: 89.6 µM; TGI [20]: 14.8 µM; growth at 0.01 µM [21]: 91%; GI50 [22]: 3.36 µM; TGI [22]: 28.9 µM; CC50 [22]: > 100 µM; growth at 0.01 µM [23]: 103%; growth at 0.01 µM [24]: 102%; growth at 10 µM [25]: 5%; growth at 0.01 µM [26]: 70%; growth at 0.01 µM [27]: 96%; GI50 [28]: 2.2 µM; LC50 (50% cell kill) [28]: > 100 µM; TGI [28]: 20.3 µM; growth at 100 µM [29]: 4% |
| COc1ccc(-c2nn3cc(-c4ccc(O)cc4O)nc3s2)cc1 | 96 | 2.07 | > 100 | 28.9 | 87 | 73 | 74 | -28 | 4 | 106 | -20 | -78 | 95 | 81 | -14 | -4 | -2 | 96 | -48 | 101 | growth at 1 µM [19]: 69%; GI50 [20]: 2.61 µM; LC50 [20]: > 100 µM; TGI [20]: 18.6 µM; growth at 0.01 µM [21]: 99%; GI50 [22]: 2.02 µM; CC50 [22]: > 100 µM; growth at 0.01 µM [23]: 100%; growth at 0.01 µM [24]: 96%; growth at 10 µM [25]: -54%; growth at 0.01 µM [26]: 69%; growth at 0.01 µM [27]: 100%; GI50 [28]: 1.98 µM; LC50 (50% cell kill) [28]: > 100 µM; TGI [28]: 21.6 µM; growth at 100 µM [29]: 2% |
